Measurements pooled from the literature.
Lines come from different studies, so protocols differ.
WDR5: WD repeat-containing protein 5 (WDR5, Homo sapiens, UniProt P61964)
OfChi-h: Chitinase (OfChi-h, Ostrinia furnacalis, UniProt Q4AE59)
HDAC7: Histone deacetylase 7 (HDAC7, Homo sapiens, UniProt Q8WUI4)
PRKCE: Protein kinase C epsilon type (PRKCE, Homo sapiens, UniProt Q02156)

Compound	target	observed	mode	technique	concentration	endpoint	result
C[C@@H]1CN(c2ccc(-c3cc(C(=O)NCCOCCOCCOCCOCCOCCOCCNC(=O)/C=C/c4[nH]cc(C(=O)N[C@@H](CC(N)=O)c5ccc(F)c(Cl)c5)c4-c4ccc(Cl)cc4F)ccc3F)cc2NC(=O)c2ccc(F)cc2C(F)(F)F)C[C@H](C)N1C	WDR5	thermal stability		DSF	5.5 µM	ΔTm	5.9 °C
CN(C)c1nc(NCc2cccc(F)c2)c(/N=N/c2ccc(Cl)cc2)c(N(C)C)n1	OfChi-h	enzyme activity	inhibitor	fluorescence	1 µM	inhibition	82.7%
O=C(NO)c1cc(F)cc(OS(=O)(=O)Oc2ccccc2)c1	HDAC7	enzyme activity	inhibitor	fluorescence	10 µM	inhibition	47%
CC(C)Oc1ccc(S(=O)(=O)c2ccc(Oc3cc(OCC(N)=O)c(C(=O)C(Cl)Cl)cc3[N+](=O)[O-])cc2)cc1	[Pyruvate dehydrogenase (acetyl-transferring)] kinase isozyme 3, mitochondrial (PDK3, Homo sapiens, UniProt Q15120)	enzyme activity	inhibitor	ATP luminescence	10 µM	inhibition	27.9%
O=C(NO)c1cncc(OS(=O)(=O)Oc2ccc(C(F)(F)F)cc2)c1	HDAC7	enzyme activity	inhibitor	fluorescence	10 µM	inhibition	49%
CNc1ncc2c(/C=C/C(=O)N3CCC(OC)CC3)nn(Cc3cccc(C(F)(F)F)c3)c2n1	PRKCE	enzyme activity	inhibitor	radiometric	1 µM	remaining activity	99%
O=C(Cn1cc(C=CC(=O)c2ccc(F)cc2)nn1)Nc1nc(-c2ccccc2)cs1	72 kDa type IV collagenase (MMP2, Homo sapiens, UniProt P08253)	enzyme activity	inhibitor		0.5 µM	inhibition	40.6%
O=C(O)CNc1cccc(CN(Cc2ccc(-n3cccn3)cc2)S(=O)(=O)c2cccnc2)n1	Beta-2 adrenergic receptor (ADRB2, Homo sapiens, UniProt P07550)	ligand displacement		radioligand	10 µM	inhibition	12%
C=CC(=O)N1CCC(COCC(=O)N2CCN(c3nc(-c4cnc(N)nc4C(F)F)nc(N4CCOC[C@@H]4C)n3)CC2)CC1	Epithelial discoidin domain-containing receptor 1 (DDR1, Homo sapiens, UniProt Q08345)	binding		competition with immobilised ligand	1 µM	remaining binding	99%
CCCCc1ccc(CNc2nc(N(C)C)nc(N(C)C)c2/N=N/c2ccc(Cl)cc2)cc1	OfChi-h	enzyme activity	inhibitor	fluorescence	1 µM	inhibition	91.9%
Cc1cc([C@@H](C)Nc2ccccc2C(=O)O)c2nc(N3CCC(F)(F)CC3)c(C#N)c(=O)n2c1	PRKCE	binding		competition with immobilised ligand	10 µM	remaining binding	100%
COc1cc(-c2cncc3c2CN(C)Cc2cc(N4CCNCC4)ccc2-3)cc(OC)c1OC	Serine/threonine-protein kinase 35 (STK35, Homo sapiens, UniProt Q8TDR2)	enzyme activity	inhibitor		1 µM	remaining activity	111%
C[C@@H]1CN(c2ccc(-c3cc(C(=O)NCCOCCOCCOCCOCCNC(=O)Cn4cc(-c5[nH]cc(C(=O)N[C@@H](CC(N)=O)c6ccc(F)c(Cl)c6)c5-c5ccc(Cl)cc5F)cn4)ccc3F)cc2NC(=O)c2c[nH]c(=O)cc2C(F)(F)F)C[C@H](C)N1C	WDR5	thermal stability		DSF	5.5 µM	ΔTm	13.4 °C
